From PubChem BioAssay
Measles CPE = protection of cells from measles virus; protection (pct of control), % at 4 µM; Measles virus-infected cells, CPE protection, absorbance; hit rate 1.5% among 140,000; in the data active = protection mostly above about 24%, no sharp cut-off; inactive = mostly below about 26%
BB579 growth dn = reduces growth of yeast BB579 in restrictive medium. hit rate 0.51% among 140,000. S. cerevisiae BB579 growth, OD615, 48 h. inhibition, % at 10 µM. AID 804;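 active = inhibition above a set limit, 3 SD over the mean compound inhibition, cut at about 44% in these data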
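System: Saccharomyces cerevisiae DeaD strain BB579, replicative lifespan model yeast. Buffer or medium: restrictive glucose-based CSMM-D medium. Doses: one dose, 10 µM compound with 0.25% DMSO. Timing: 4 h preincubation and 48 h exposure at 30 °C. Detection: turbidity as optical density at 615 nm. Benchmarks: amphotericin B 10 µg/mL, positive.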
RAM network inh = inhibitors of the yeast RAM network; S. cerevisiae dse1pr::URA3 reporter, 5-FOA growth OD615, 2 d; analog-sensitive cbk1-as2 kinase mutant strain; inhibition, % at 50 µM; hit rate 1.8% among 190,000;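 active = inhibition above a set limit, 3 SD over mean compound inhibition, cut at about 8.4% in these data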;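 note: 0% = DMSO-only wells with no growth and 100% = 10 µM 1-NA-PP1 full growth; inhibition rescues growth on 5-FOA so higher OD means more RAM inhibition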
Insulin prom inh = TRM-6 insulin promoter activity inhibition; hit rate 0.9% among 130,000; inhibition, % at 2 µM; TRM-6 cells (human fetal islet line), insulin promoter-eGFP reporter, imaging; reporter expression induced with tamoxifen;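 active = inhibition above the mean plus 3 SD, with well images judged a real hit on visual review, cut at about 60% in these data, passing the limit was not always enough; inconclusive = inhibition over the cutoff but images rejected on review; inactive = inhibition not above the cutoff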
Mdm2 ligase inh = blocks human Mdm2 ubiquitin ligase activity. signal enhancement, % at 5 µM. cell-based MDM2 ubiquitination luciferase reporter, 2 h; 0 = plate control, 100 = twice control, blank-subtracted. Q00987. hit rate 0.11% among 210,000;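 active = signal enhancement of 30% or more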;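 note: luminescence tracks abundance of the self-degrading MDM2-luciferase fusion protein; higher signal means inhibition of MDM2 E3 ligase activity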
Target sequence (Q00987 whole entry, looked up, the tested form may be a part): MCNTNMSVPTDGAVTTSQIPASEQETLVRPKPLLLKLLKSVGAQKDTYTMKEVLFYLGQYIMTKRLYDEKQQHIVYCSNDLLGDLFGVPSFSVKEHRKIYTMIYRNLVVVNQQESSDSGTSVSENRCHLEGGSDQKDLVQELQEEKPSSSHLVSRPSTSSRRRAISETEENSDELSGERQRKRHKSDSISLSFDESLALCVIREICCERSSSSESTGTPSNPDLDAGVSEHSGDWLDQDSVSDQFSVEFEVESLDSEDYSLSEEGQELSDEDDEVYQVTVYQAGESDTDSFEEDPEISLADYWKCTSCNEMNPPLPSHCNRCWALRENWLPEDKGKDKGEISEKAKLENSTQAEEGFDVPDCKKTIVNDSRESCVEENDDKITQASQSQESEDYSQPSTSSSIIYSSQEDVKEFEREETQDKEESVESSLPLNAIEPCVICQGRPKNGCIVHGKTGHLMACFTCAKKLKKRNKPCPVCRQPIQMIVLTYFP
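system = mammalian cells stably expressing self-ubiquitinating, self-degrading MDM2 E3–luciferase fusion | quantity = 2000 cells per well seeded | incubation = 4 h cell settling then 2 h compound exposure, 37 °C | signal = SteadyLite luminescence, 15 min reagent step | benchmarks = plate control and blank wells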
Yeast life ext = yeast lifespan extension. inhibition of the nicotinamide effect, % at 10 µM. hit rate 0.68% among 130,000. S. cerevisiae growth with nicotinamide, OD615; deaD strain in restrictive glucose medium;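 active = inhibition above a set limit, placed 3 SD over the median of all compounds, cut at about 26% in these data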;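 note: 0% = nicotinamide-treated wells and 100% = cells grown without nicotinamide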
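System: DeaD-strain S. cerevisiae / Buffer or medium: CSMM-D, restrictive glucose (dextrose) synthetic minimal medium / Probe or stimulus: nicotinamide, 1.5 mM, co-present with compound / Compound: one concentration, 10 µM, DMSO 0.25% / Incubation: 48 h compound exposure at 30 °C, humidified / Technique: optical density (absorbance) at 615 nm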
Numbers without * were called inactive; ? = inconclusive; . = not tested or not shown. Shown are actives, neighbours in structure and some others; about 4% of the full set was active somewhere.

SMILES | Measles CPE | BB579 growth dn | RAM network inh | Insulin prom inh | Mdm2 ligase inh | Yeast life ext
COc1ccc(Nc2nnc(Cc3ccccc3)c(=O)[nH]2)c(OC)c1 | 18.8 | 10.8 | 1.5 | 85.7* | -17.6 | 3.0
CCOCC(=O)Nc1cc(C(=O)OC)ccc1C(=O)OC | 8.8 | -10.5 | 1.6 | -10.5 | -22.1 | -5.9
O=c1cccc2n1Cc1cc3ccccc3nc1-2 | 1.6 | 46.0* | 1.5 | 33.3 | . | -4.8
CCCCC(=O)Nc1ccc(C(=O)NNC(=S)NC(=O)c2cccs2)cc1 | 10.3 | -23.2 | 0.0 | . | -7.3 | 35.7*
COCC(=O)Nc1cccc(C(F)(F)F)c1 | 37.1* | 2.4 | 0.6 | -25.0 | -12.6 | -4.6
O=C(NCCc1ccccc1)C1CCN(C2CCN(C(=O)CC3=CCCCC3)CC2)CC1 | . | . | 3.3 | . | -4.2 | .
COc1ccc(OC)c(NC(=O)Nc2cc(C(=O)O)ccc2C)c1 | . | . | 4.6 | . | -2.0 | .
CC1=C(C(=O)Nc2ccccc2)C(c2ccncc2)C(C#N)=C(SCC(=O)NC2CC2)N1 (stereo not given) | 34.2* | -31.4 | 1.7 | . | -16.6 | -6.3
CCN1Cc2c(/C=C/c3ccccc3)nc3ccc(OC)cc3c2N(c2cccc(Cl)c2)C1 | . | . | . | . | -7.7 | .
COC(=O)c1ccccc1-n1cccc1C(=O)NP(=O)(N1CCOCC1)N1CCOCC1 | . | . | 1.3 | 35.0 | -4.6 | .
COc1cc(/C=c2\sc3nc(-c4ccncc4)nn3c2=O)ccc1OC(C)=O | 7.1 | -38.8 | 1.4 | 0.0 | -10.4 | 32.6*
CCC(=O)Nc1ccccc1Sc1ncnc2scc(-c3ccccc3)c12 | 13.1 | -33.3 | 3.1 | -83.3 | -10.9 | 61.9*
CCNc1nc(NC(C)C)nc(OCC)n1 | 22.3 | -48.0 | 0.8 | 72.2* | -11.7 | -6.3
CC(=O)N/N=C/c1ccc(OCCOc2ccc(Br)cc2)cc1 | 17.0 | -29.0 | 4.3 | 13.8 | -10.9 | -0.8
COCCSc1ccccc1C(=O)NCc1cccnc1 | . | . | 0.1 | . | 2.2 | .
Cc1ccc(C(=O)NC(=S)Nc2cccc(NC(=O)c3ccccc3)c2)cc1[N+](=O)[O-] | 6.2 | -8.6 | 10.1* | 0.0 | -11.6 | -3.1
CCOC(=O)c1cnc(SC2CC(=O)N(c3cccc(OC)c3)C2=O)nc1N (stereo not given) | 28.9 | -18.3 | 10.1* | . | -3.5 | 3.4
CCOc1ccc(-c2cc(CCCC(=O)NCCc3ccccc3)no2)cc1 | 11.2 | -13.1 | 0.6 | 75.0* | -15.2 | -6.6
NC(=O)[C@H]1CC2(CC(c3cccc(NC(=O)[C@H]4CCC(=O)N4)c3)=NO2)CN1C(=O)c1cc([N+](=O)[O-])cc([N+](=O)[O-])c1 (stereo not given in full) | . | . | . | . | 26.3 | .
CCOC(=O)C1(Cc2cccc(OC)c2)CCN(Cc2cnc(C)s2)CC1 | . | . | -0.5 | . | -7.2 | .
Cn1c(=O)oc2cc(S(=O)(=O)N3CCN(c4ccc(F)cc4)CC3)ccc21 | 4.1 | -75.9 | 7.2 | 70.3* | 4.3 | -4.4
O=C(CCCC(=O)OCC(F)(F)C(F)F)Nc1ccc(NC(=O)CCCC(=O)OCC(F)(F)C(F)F)cc1 | 42.2* | -40.8 | 2.0 | -48.6 | -0.3 | -5.8
C/C(=N\NC(=O)c1ccccc1)c1ccc(-n2ccnc2)cc1 | 15.7 | -8.4 | 3.3 | 8.8 | -6.5 | 0.1
CCC1C(=O)N=C(SCC(=O)NC2CCCCC2)NC1=O (stereo not given) | . | . | 0.4 | . | -0.9 | .
Cn1nc(-c2ccccc2)cc1NS(=O)(=O)c1ccc(C#N)cc1 | . | . | . | . | -0.8 | .
SMILES | Measles CPE | BB579 growth dn | RAM network inh | Insulin prom inh | Mdm2 ligase inh | Yeast life ext
COc1cc(S(=O)(=O)NCc2ccccn2)c(OC)cc1Cl | 11.9 | -17.0 | 0.5 | 5.6 | -1.0 | .
COc1ccc(C(NC(=O)c2ccc(=O)[nH]c2)C(=O)Nc2ccc(C(C)C)cc2)cc1 (stereo not given) | . | . | 0.6 | . | -76.7 | .
CCOc1ccccc1/C=N/Nc1ccccc1[N+](=O)[O-] | 1.0 | -15.0 | 9.8* | 41.9 | 4.2 | 2.7
CC(=O)NC1C(=O)N=C(SCc2ccccc2)NC1=O (stereo not given) | 8.0 | -53.3 | 1.1 | 0.0 | -9.3 | -2.0
COc1ccc(S(=O)(=O)N(CC(=O)O)c2ccccn2)cc1 | 15.3 | 3.2 | -0.1 | 33.3 | -40.9 | -5.3
COc1ccc(C)cc1NC(=O)CSc1nnc(COc2ccccc2)n1Cc1ccco1 | 15.1 | -12.9 | 9.5* | . | -5.7 | -3.5
Cc1ccc(S(=O)(=O)NNc2ccccc2)c(C)c1 | 6.8 | -22.2 | -0.5 | 34.5 | -8.9 | -1.4
COc1ccc(Cn2nnc3c(=O)[nH]c(C(=O)NCCc4ccc(F)cc4)nc32)cc1OC | 9.3 | -15.3 | 0.2 | 90.0* | -11.2 | -10.7
COCCCN1C(=O)C(O)=C(C(=O)c2ccco2)C1c1ccc(Br)cc1 (stereo not given) | 3.7 | -39.0 | 9.1* | 13.0 | -19.0 | -24.1
Cc1cc(NC(=S)NC(=O)C2CC2)ccc1Br | 6.0 | -50.3 | -2.0 | . | -4.9 | -4.0
C/C(=N\Nc1ccc(C(=O)O)cc1)c1ccc(S(=O)(=O)NCc2ccco2)cc1 | . | . | . | . | -9.6 | .
CCC(C)OC(=O)C1=C(C)NC2=C(C(=O)C(C(=O)OC)C(C)C2)C1c1ccc(N(C)C)cc1 (stereo not given) | 57.6* | -21.6 | 2.1 | 36.8 | -9.2 | -16.5
CCOc1ccc2nc(SCc3ccc(OC)cc3)sc2c1 | 9.0 | -47.5 | 0.9 | 6.2 | 1.2 | -5.5
CNC(=S)N1N=C(c2ccc(C)cc2)CC1c1ccc(Cl)cc1 (stereo not given) | 5.8 | -27.4 | 3.0 | -11.1 | -4.6 | -18.0
COc1ccccc1OCCCc1c(C)n[nH]c1C | 14.1 | 99.6* | -0.9 | 0.0 | -21.8 | -30.1
CCn1c(SCC(=O)Nc2ccc(C)cc2)nnc1-c1ccc(O)cc1 | 1.4 | 0.2 | 2.9 | -62.5 | -3.5 | .
Cc1ccc2[nH]c3c(=S)nc[nH]c3c2c1 | 5.5 | -18.2 | 7.5 | 77.8* | 0.3 | 8.6
C=CCn1c(SC2CCOC2=O)nc2scc(C3CC3)c2c1=O (stereo not given) | 24.9 | -8.6 | 3.6 | . | -17.2 | -8.1
COc1ccc(OC)c(NC(=O)COC(=O)/C=C/c2ccccc2Cl)c1 | 8.8 | -46.5 | 10.3* | . | 3.9 | -0.1
Cc1cc(C)c(C#N)c(SC(F)F)n1 | 15.6 | -39.5 | 0.3 | 53.5 | -2.1 | -22.2
CCOC(=O)c1cnc2c(-c3ccccc3OC)c(C)nn2c1C | . | . | 4.4 | -79.0 | -10.9 | .
COc1ccc(-c2nc3ccccc3[nH]2)cc1 | 2.8 | -4.3 | 0.9 | 94.4* | -8.4 | -14.4
Cc1ccc(N(C(=O)CS(=O)CC(=O)Nc2ccc(F)cc2)C(C(=O)NC2CCCCC2)c2ccco2)cc1 (stereo not given) | 16.4 | -22.9 | 1.5 | -26.5 | -9.1 | 94.0*
COc1ccc2c(c1)C(c1ccccc1)=NNC(c1ccco1)=N2 | 49.0* | -29.2 | 2.6 | . | -17.4 | -25.0
COc1cccc(-c2cc(C(=O)N3CC4(C)CC3CC(C)(C)C4)no2)c1 (stereo not given) | 7.3 | -72.0 | 10.3* | . | -9.3 | 1.0
Cc1ccc(NC(=O)c2c(O)c3ccccc3n(C)c2=O)nc1 | 11.3 | -62.0 | 0.4 | 29.6 | -12.2 | 10.0
O=S(Cc1ccccc1)CC(O)(c1ccccc1)c1ccccc1 (stereo not given) | 2.9 | -22.5 | 0.4 | . | -13.7 | -15.6
COc1ccccc1NC(=S)NCCSc1ccc(C)cc1 | 18.2 | -27.2 | 2.6 | . | -11.3 | -6.5
